ChEMBL document CHEMBL1122517, “2-Phenylindoles. Relationship between structure, estrogen receptor affinity, and mammary tumor inhibiting activity in the rat” (1984)
Several values for one entry are separate records, joined by “and”; a condition that tells them apart may be missing. Identical values can stand only once. One block for each compound: values may come before it.

Tests used:
Rattus norvegicus [1] = species on record: Rattus norvegicus; test: Change in DMBA-induced mammary carcinoma tumor area in rats at 1.7 mg dose; 318-1054; assay type: functional
How it was run: (§1)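 Female Sprague-Dawley rats got one 20 mg DMBA dose by gavage at 50 days old and were palpated twice weekly from day 30. Rats were randomized once tumor area exceeded 140 mm². Dose (per kg) was given sc in olive oil, once daily Monday to Thursday and doubled on Friday. Tumor area was taken from caliper measurements of two perpendicular axes, twice weekly. Change per animal is given as median % and range.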

[2] = target: T1, Estrogen receptor (Mus musculus) (UniProt O08537+P19785); test: Anti-uterotrophic activity in mice as uterus dry weight (mg)/body weight (g) *100 at 5 ug dose; assay type: functional, tissue-based
T1 sequence (O08537 whole entry, looked up): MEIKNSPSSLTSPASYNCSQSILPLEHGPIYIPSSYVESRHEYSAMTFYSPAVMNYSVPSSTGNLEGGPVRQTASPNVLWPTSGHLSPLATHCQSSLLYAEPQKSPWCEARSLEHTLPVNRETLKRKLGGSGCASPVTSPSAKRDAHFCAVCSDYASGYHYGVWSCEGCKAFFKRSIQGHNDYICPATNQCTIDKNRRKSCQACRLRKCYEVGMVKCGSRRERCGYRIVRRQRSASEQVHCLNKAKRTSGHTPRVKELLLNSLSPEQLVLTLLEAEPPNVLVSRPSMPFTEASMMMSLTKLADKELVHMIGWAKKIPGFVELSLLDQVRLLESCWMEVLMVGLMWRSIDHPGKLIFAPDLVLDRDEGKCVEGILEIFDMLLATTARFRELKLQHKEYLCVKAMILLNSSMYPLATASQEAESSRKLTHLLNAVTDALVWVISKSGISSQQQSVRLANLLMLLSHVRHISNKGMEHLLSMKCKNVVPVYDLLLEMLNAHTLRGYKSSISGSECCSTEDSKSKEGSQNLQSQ
T1 sequence (P19785 whole entry, looked up): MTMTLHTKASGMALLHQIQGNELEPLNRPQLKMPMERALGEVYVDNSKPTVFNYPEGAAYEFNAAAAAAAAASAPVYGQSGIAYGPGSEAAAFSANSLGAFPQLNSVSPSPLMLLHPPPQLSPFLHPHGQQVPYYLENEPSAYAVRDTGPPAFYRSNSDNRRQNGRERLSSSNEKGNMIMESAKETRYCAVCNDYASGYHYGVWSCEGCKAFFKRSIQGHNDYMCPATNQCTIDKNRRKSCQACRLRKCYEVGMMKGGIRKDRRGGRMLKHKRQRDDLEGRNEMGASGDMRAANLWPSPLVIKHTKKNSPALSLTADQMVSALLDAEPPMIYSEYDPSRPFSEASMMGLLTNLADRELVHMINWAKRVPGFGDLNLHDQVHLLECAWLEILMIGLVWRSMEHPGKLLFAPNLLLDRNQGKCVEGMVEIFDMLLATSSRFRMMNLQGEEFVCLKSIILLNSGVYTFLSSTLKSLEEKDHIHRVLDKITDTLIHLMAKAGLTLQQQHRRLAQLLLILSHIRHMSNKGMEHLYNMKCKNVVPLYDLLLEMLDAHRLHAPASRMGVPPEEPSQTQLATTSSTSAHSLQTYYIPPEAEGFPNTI
How it was run: (§2)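 Immature female NMRI mice, 19 days old, groups of 10, given sc injections on 3 consecutive days. Each injection held 0.4 μg estrone plus the indole dose per animal, in olive oil (50 μL). Killed 24 h after the last injection. Uteri were fixed in Bouin solution, washed, and dried 24 h at 100 °C. Read-out was uterine dry weight (mg)/body weight (g) × 100, mean ± SD.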

Rattus norvegicus [3] = species on record: Rattus norvegicus; test: Change in body weight of DMBA-induced mammary carcinoma tumor bearing rats at 1.7 mg dose; assay type: functional
How it was run: (§3)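 DMBA-induced tumor-bearing Sprague-Dawley rats (20 mg DMBA by gavage at 50 days old), randomized when tumor area exceeded 140 mm². Dose per kg was given sc in olive oil, single dose daily Monday to Thursday, double dose Friday. Body weight was measured twice weekly. Read-out was % change in body weight.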

Rattus norvegicus [4] = species on record: Rattus norvegicus; test: Percent progressive DMBA-induced mammary carcinoma tumors in rats at 5.1 mg dose; assay type: functional
How it was run: (§4)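 Female Sprague-Dawley rats, 50 days old, given a single 20 mg DMBA dose in 1 mL olive oil by gavage. Rats were palpated twice weekly from day 30, and those without tumors by day 70 were discarded. Rats were randomized once tumor area exceeded 140 mm². Drug dose was per kg in olive oil (1 mL/kg) sc, single dose Mon–Thu and double dose Fri. Tumor area (caliper, two perpendicular axes) and body weight were measured twice weekly.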

[5] = target: T1, Estrogen receptor (Mus musculus); test: Percentage inhibition of uterotrophic activity at 25 ug dose; assay type: functional
How it was run: (§5)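 Antiuterotrophic test in immature 19-day-old female NMRI mice (n=10), dosed sc on 3 consecutive days with 0.4 µg estrone per animal per day plus compound in olive oil. Uterine dry weight/body weight ×100 was read 24 h after the last dose. Inhibition % = 100 − [(E_S,T − E_V)/(E_S − E_V)]×100.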

Rattus norvegicus [6] = species on record: Rattus norvegicus; test: Percent unchanged DMBA-induced mammary carcinoma tumors in rats at 1.7 mg dose; assay type: functional; how it was run: as §4
Rattus norvegicus [7] = species on record: Rattus norvegicus; test: Formation of new DMBA-induced mammary carcinoma tumors in rats at 1.7 mg dose; assay type: functional
How it was run: (§6)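 DMBA-induced tumors in Sprague-Dawley rats, entered when tumor area exceeded 140 mm². Dose per kg was given sc in olive oil, daily Monday to Thursday with a double dose Friday. Tumors were measured by calipers twice weekly. Tumor number was counted at the start of the test. Complete remission meant the tumor was no longer palpable. Partial remission meant reduction to ≤50% of initial size. New tumor appearance was recorded.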

Rattus norvegicus [8] = species on record: Rattus norvegicus; test: Partial remission (%) of DMBA-induced mammary carcinoma tumors in rats at 1.7 mg dose; assay type: functional; how it was run: as §6
[9] = target: T1, Estrogen receptor (Mus musculus); test: Uterotrophic activity in mice as uterus dry weight (mg)/body weight (g) *100 at 125 ug dose; assay type: functional, tissue-based
How it was run: (§7)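 Immature 19-day-old female NMRI mice, groups of 10. Compound dose per animal in olive oil (50 µL) sc on 3 consecutive days. Mice were killed 24 h after the last injection. Uteri were Bouin-fixed 20 h, cleaned, washed with alcoholic LiCl, and dried at 100 °C for 24 h. Effect = uterine dry weight (mg)/body weight (g) ×100; mean ± SD.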

[10] = target: T1, Estrogen receptor (Mus musculus); test: Percentage inhibition of uterotrophic activity at 1 ug dose; assay type: functional; how it was run: as §5
[11] = target: T1, Estrogen receptor (Mus musculus); test: Uterotrophic activity in mice as uterus dry weight (mg)/body weight (g) *100 at 5 ug dose; assay type: functional, tissue-based; how it was run: as §7
Rattus norvegicus [12] = species on record: Rattus norvegicus; test: Change in DMBA-induced mammary carcinoma tumor area in rats at 5.1 mg dose; assay type: functional; how it was run: as §1
Rattus norvegicus [13] = species on record: Rattus norvegicus; test: Number of DMBA-induced mammary carcinoma tumors in rats at 5.1 mg dose; assay type: functional; how it was run: as §6
[14] = target: T1, Estrogen receptor (Mus musculus); test: Percentage inhibition of uterotrophic activity at 125 ug dose; assay type: functional; how it was run: as §5
Rattus norvegicus [15] = species on record: Rattus norvegicus; test: Complete remission (%) of DMBA-induced mammary carcinoma tumors in rats at 5.1 mg dose; assay type: functional; how it was run: as §6
[16] = target: T1, Estrogen receptor (Mus musculus); test: Anti-uterotrophic activity in mice as uterus dry weight (mg)/body weight (g) *100 at 125 ug dose; assay type: functional, tissue-based; how it was run: as §2
[17] = target: T1, Estrogen receptor (Mus musculus); test: Anti-uterotrophic activity in mice as uterus dry weight (mg)/body weight (g) *100 at 1 ug dose; assay type: functional, tissue-based; how it was run: as §2
[18] = target: T1, Estrogen receptor (Mus musculus); test: Anti-uterotrophic activity in mice as uterus dry weight (mg)/body weight (g) *100 at 25 ug dose; assay type: functional, tissue-based; how it was run: as §2
[19] = target: T1, Estrogen receptor (Mus musculus); test: Percentage inhibition of uterotrophic activity at 5 ug dose; assay type: functional; how it was run: as §5
Rattus norvegicus [20] = species on record: Rattus norvegicus; test: Number of DMBA-induced mammary carcinoma tumors in rats at 1.7 mg dose; assay type: functional; how it was run: as §6
Rattus norvegicus [21] = species on record: Rattus norvegicus; test: Change in body weight of DMBA-induced mammary carcinoma tumor bearing rats at 5.1 mg dose; assay type: functional; how it was run: as §3
Rattus norvegicus [22] = species on record: Rattus norvegicus; test: Partial remission (%) of DMBA-induced mammary carcinoma tumors in rats at 5.1 mg dose; assay type: functional; how it was run: as §4
[23] = target: T1, Estrogen receptor (Mus musculus); test: Uterotrophic activity in mice as uterus dry weight (mg)/body weight (g) *100 at 1 ug dose; assay type: functional, tissue-based; how it was run: as §7
Rattus norvegicus [24] = species on record: Rattus norvegicus; test: Percent unchanged DMBA-induced mammary carcinoma tumors in rats at 5.1 mg dose; assay type: functional; how it was run: as §4
Rattus norvegicus [25] = species on record: Rattus norvegicus; test: Change in DMBA-induced mammary carcinoma tumor area in rats at 1.7 mg dose; assay type: functional; how it was run: as §1
Rattus norvegicus [26] = species on record: Rattus norvegicus; test: Change in DMBA-induced mammary carcinoma tumor area in rats at 5.1 mg dose; -44-333; assay type: functional; how it was run: as §1
Rattus norvegicus [27] = species on record: Rattus norvegicus; test: Percent progressive DMBA-induced mammary carcinoma tumors in rats at 1.7 mg dose; assay type: functional; how it was run: as §4
Rattus norvegicus [28] = species on record: Rattus norvegicus; test: Formation of new DMBA-induced mammary carcinoma tumors in rats at 5.1 mg dose; assay type: functional; how it was run: as §6
[29] = target: T1, Estrogen receptor (Mus musculus); test: Uterotrophic activity in mice as uterus dry weight (mg)/body weight (g) *100 at 25 ug dose; assay type: functional, tissue-based; how it was run: as §7
Rattus norvegicus [30] = species on record: Rattus norvegicus; test: Percent unchanged DMBA-induced mammary carcinoma tumors in rats at 2.8 mg dose; assay type: functional; how it was run: as §4
Rattus norvegicus [31] = species on record: Rattus norvegicus; test: Formation of new DMBA-induced mammary carcinoma tumors in rats at 2.8 mg dose; assay type: functional; how it was run: as §6
Rattus norvegicus [32] = species on record: Rattus norvegicus; test: Change in body weight of DMBA-induced mammary carcinoma tumor bearing rats at 2.8 mg dose; assay type: functional; how it was run: as §3
Rattus norvegicus [33] = species on record: Rattus norvegicus; test: Number of DMBA-induced mammary carcinoma tumors in rats at 2.8 mg dose; assay type: functional; how it was run: as §6
Rattus norvegicus [34] = species on record: Rattus norvegicus; test: Partial remission (%) of DMBA-induced mammary carcinoma tumors in rats at 2.8 mg dose; assay type: functional; how it was run: as §4
Rattus norvegicus [35] = species on record: Rattus norvegicus; test: Change in DMBA-induced mammary carcinoma tumor area in rats at 2.8 mg dose; -39-458; assay type: functional; how it was run: as §1
Rattus norvegicus [36] = species on record: Rattus norvegicus; test: Percent progressive DMBA-induced mammary carcinoma tumors in rats at 2.8 mg dose; assay type: functional; how it was run: as §4

inhibition [5]: 42% | inhibition [10]: 33% | inhibition [14]: 62% | inhibition [19]: 35%
SMILES: CC(=O)Oc1ccc(-c2c(C)c3cc(OC(C)=O)ccc3n2C)cc1
Change of tumor area (Rattus norvegicus [1]): 318% | Anti-uterotrophic effect [2]: 39.2 | Change of body weight (Rattus norvegicus [3]): 2% | Progressed tumors (Rattus norvegicus [4]): 39% | Static tumors (Rattus norvegicus [6]): 15% | New tumors (Rattus norvegicus [7]): 38 | Partial remission (Rattus norvegicus [8]): 6% | Uterotrophic effect [9]: 20.9 | Uterotrophic effect [11]: 14.6 | Change of tumor area (Rattus norvegicus [12]): 9% and 18% | No. of tumors (Rattus norvegicus [13]): 37 | Complete remission (Rattus norvegicus [15]): 32% | Anti-uterotrophic effect [16]: 28.8 | Anti-uterotrophic effect [17]: 40 | Anti-uterotrophic effect [18]: 36.6 | No. of tumors (Rattus norvegicus [20]): 29 | Change of body weight (Rattus norvegicus [21]): 0% | Partial remission (Rattus norvegicus [22]): 10% | Uterotrophic effect [23]: 13.7 | Static tumors (Rattus norvegicus [24]): 19% | Change of tumor area (Rattus norvegicus [25]): 577% | Change of tumor area (Rattus norvegicus [26]): -44% | Progressed tumors (Rattus norvegicus [27]): 70% | New tumors (Rattus norvegicus [28]): 37 | Uterotrophic effect [29]: 16.1

SMILES: CC/C(=C(\c1ccccc1)c1ccc(OCCN(C)C)cc1)c1ccccc1.O=C(O)CC(O)(CC(=O)O)C(=O)O [TAMOXIFEN CITRATE]
Static remission (Rattus norvegicus [30]): 27% | New tumors (Rattus norvegicus [31]): 26 | Change of body weight (Rattus norvegicus [32]): 0 | No. of tumors (Rattus norvegicus [33]): 34 | Partial remission (Rattus norvegicus [34]): 7% | Change of tumor area (Rattus norvegicus [35]): -39% | Progressed tumors (Rattus norvegicus [36]): 53
